From article PMC9029315 (RSC Advances, 2021)
Values after ≈ are worked out from the molar mass of the structure shown. Read-outs that look alike come from different tables or passages of the source.

Key:
[1] = tested on: M. tb H37Rv strain; conditions: cited from earlier work
[2] = tested on: M. tb H37Rv strain; assay: Anti-TB activity, microplate alamarBlue assay; type: cell-based, Mycobacterium tuberculosis; conditions: H37Rv MIC values converted to μM; for H37Rv, MIC: MABA; for MIC: Mycobacterium tuberculosis, H37RV, read-out: H37Rv, MIC, MABA
Procedure, shortened: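 Whole-cell M. tuberculosis H37Rv growth inhibition by microplate alamarBlue assay. MIC is the lowest concentration giving at least 90% reduction of bacterial growth, averaged over three individual measurements. It was then converted to molar units. Front-line anti-TB drugs served as positive controls.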

[3] = tested on: KNS42 cells (paediatric GBM); assay: KNS42 cell proliferation assay; type: cell-based; conditions: Homo sapiens, KNS-42, 72 h, read-out: KNS42 prolif., IC50
Procedure, shortened: (§1)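 Human cells were kept at 37 °C, 5% CO2 with pen/strep in RPMI/10% FBS (KNS42, BT-12, BT-16), EMEM/10% FBS (DAOY) or DMEM/15% FBS (HFF1). Seeding was 2000 cells/well (KNS42 4000), followed by overnight attachment. Compound medium (0.5, 1, 2.5, 5, 7.5, 10) or 0.1% DMSO control was then applied for 72 h. MTT absorbance was read at 570/600 nm, background subtracted, and IC50 calculated.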

[4] = tested on: BT12 cells (AT/RT); assay: BT12 cell viability assay; type: cell-based; conditions: Homo sapiens, BT-12, 72 h, read-out: BT12 viability, IC50
Procedure, shortened: (§2)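 Cultures were grown at 37 °C, 5% CO2 with pen/strep in RPMI/10% FBS (BT-12, BT-16), EMEM/10% FBS (DAOY) or DMEM/15% FBS (HFF1). Cells were plated at 2000 per well and incubated overnight. They were then exposed for 72 h to test compound (0.5–10, six levels) or 0.1% DMSO medium. PrestoBlue fluorescence was read at 560/590 nm, background removed, and IC50 derived.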

[5] = tested on: BT16 cells (AT/RT); assay: BT16 cell viability assay; type: cell-based; conditions: Homo sapiens, BT-16, 72 h, read-out: BT16 viability, IC50
Procedure, shortened: as §2

[6] = tested on: BT16 cells (AT/RT); assay: BT16 cell proliferation assay; type: cell-based; conditions: Homo sapiens, BT-16, 72 h, read-out: BT16 prolif., IC50
Procedure, shortened: as §1

[7] = tested on: DAOY cells (medulloblastoma); assay: DAOY cell proliferation assay; type: cell-based; conditions: Homo sapiens, 72 h, read-out: DAOY prolif., IC50
Procedure, shortened: as §1

[8] = tested on: BT12 cells (AT/RT); assay: BT12 cell proliferation assay; type: cell-based; conditions: Homo sapiens, BT-12, 72 h, read-out: BT12 prolif., IC50
Procedure, shortened: as §1

[9] = tested on: HFF1 non-neoplastic human fibroblasts; assay: HFF1 cell proliferation assay; type: cell-based; conditions: HFF-1, 72 h, read-out: HFF1 prolif., IC50
Procedure, shortened: as §1

[10] = tested on: carbonic anhydrase 9 (CA9) gene; assay: Transcriptional analysis of KNS42 cells, CA9 expression; type: cell-based, human; conditions: 10 μM, 72 hours, versus untreated, p < 0.01
Procedure, shortened: (§3)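 KNS42 cells in RPMI/10% FBS with pen/strep, 37 °C, 5% CO2, were treated with test compound at 10 for 72 h. Cells were PBS-washed, scraped and pelleted. RNA was TRIzol-extracted, resuspended in DEPC water and quantified by Qubit broad-range assay. Samples underwent DNBSEQ eukaryotic stranded transcriptome resequencing to determine differential expression.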

[11] = tested on: KNS42 cells; assay: Transcriptional analysis of KNS42 cells, differential gene expression; type: cell-based, human; conditions: 10 μM, 72 hours, fold change ≥ 8, P < 0.05
Procedure, shortened: as §3

[12] = tested on: HFF1 non-neoplastic human fibroblasts; assay: HFF1 cell viability assay; type: cell-based; conditions: HFF-1, 72 h, read-out: HFF1 viability, IC50
Procedure, shortened: as §2

[13] = tested on: spleen tyrosine kinase (SYK) gene; assay: Transcriptional analysis of KNS42 cells, SYK expression; type: cell-based, human; conditions: 10 μM, 72 hours, versus untreated, p < 0.05
Procedure, shortened: as §3

[14] = tested on: DAOY cells (medulloblastoma); assay: DAOY cell viability assay; type: cell-based; conditions: Homo sapiens, 72 h, read-out: DAOY viability, IC50
Procedure, shortened: as §2

[15] = tested on: healthy cells; conditions: read-out: Cytotoxicity to healthy cells, IC50; cited from earlier work
[16] = tested on: Vero cells; assay: Cytotoxicity against Vero cells; type: cell-based; conditions: SI = IC50(Vero)/MIC(H37Rv)
[17] = tested on: human THP-1 cells; conditions: cited from earlier work
[18] = target: cannabinoid receptor 2 (CB2); conditions: read-out: CB2 agonistic activity, EC50; cited from earlier work

Compound: NNC(=O)c1ccncc1 [INH, isoniazid]
- H37Rv, MIC [1]: 0.04 (ref. [6]) μg mL^−1

Compound: O=C(NC12CC3CC(CC(C3)C1)C2)c1ccc(NC(=O)c2cc3c(F)cc(F)cc3[nH]2)cc1 [Compound 20, N-(4-((Adamantan-1-yl)carbamoyl)phenyl)-4,6-difluoro-1H-indole-2-carboxamide]
- H37Rv, MIC [2]: >71 µM
- MIC [2]: > 71 µM
- IC50 [3]: > 10 µM

Compound: Cc1ccc2[nH]c(C(=O)NC(C)C34CC5CC(CC(C5)C3)C4)cc2c1 (centres unmarked) [Compound 8d, N-(1-(Adamantan-1-yl)ethyl)-5-methyl-1H-indole-2-carboxamide]
- MIC [2]: 2.97 µM (≈ 0.999 µg/mL)
- IC50 [3]: > 10 µM

Compound: CC(NC(=O)c1cc2c(F)cc(F)cc2[nH]1)C12CC3CC(CC(C3)C1)C2 (centres unmarked) [Compound 8h, N-(1-(Adamantan-1-yl)ethyl)-4,6-difluoro-1H-indole-2-carboxamide]
- IC50 [3]: > 10 µM

Compound: CC(NC(=O)c1cc2cc(Cl)ccc2[nH]1)C12CC3CC(CC(C3)C1)C2 (centres unmarked) [Compound 8e, N-(1-(Adamantan-1-yl)ethyl)-5-chloro-1H-indole-2-carboxamide]
- IC50 [3]: > 10 µM

Compound: O=C(NNc1ccccc1)c1cc2c(F)cc(F)cc2[nH]1 [Compound 9b, 4,6-Difluoro-N′-phenyl-1H-indole-2-carbohydrazide]
- H37Rv, MIC [2]: >111 µM
- MIC [2]: > 96 µM
- IC50 [3]: > 10 µM

Compound: CC[C@@H](CO)NCCN[C@@H](CC)CO [EMB, ethambutol]
- H37Rv, MIC [1]: 1 (ref. [6]) μg mL^−1

Compound: O=C(c1cc2c(F)cc(F)cc2[nH]1)N1CCN(C(=O)C23CC4CC(CC(C4)C2)C3)CC1 [Compound 15, (Adamantan-1-yl)(4-(4,6-difluoro-1H-indole-2-carbonyl)piperazin-1-yl)methanone]
- IC50 [4]: 3.16 µM
- IC50 [5]: 5.89 µM
- IC50 [6]: > 10 µM
- IC50 [7]: > 10 µM
- IC50 [8]: > 10 µM
- IC50 [9]: 17.4 µM
- Downregulation of CA9 expression [10]: 15 fold
- Number of genes with downregulated expression [11]: 9 genes
- H37Rv, MIC [2]: >75 µM
- IC50 [3]: 6.62 µM
- IC50 [12]: 19.4 µM
- Downregulation of SYK expression [13]: 9 fold
- IC50 [14]: > 10 µM

Compound: O=C(NC(=O)c1cc2c(F)cc(F)cc2[nH]1)c1cccc(F)c1 [Compound 11a, 4,6-Difluoro-N-(3-fluorobenzoyl)-1H-indole-2-carboxamide]
- H37Rv, MIC [2]: >101 µM
- MIC [2]: > 96 µM
- IC50 [3]: > 10 µM

Compound: Cc1cc(C)c2cc(C(=O)NC34CC5CC(CC(C5)C3)C4)[nH]c2c1 [Compound 2, N-(1-adamantyl)-4,6-dimethylindole-2-carboxamide]
- IC50 [15]: > 200 µM
- MIC [1]: 0.012 µM (≈ 0.00387 µg/mL)

Compound: O=C(NC(=O)c1cc2c(F)cc(F)cc2[nH]1)c1cccc(Cl)c1 [Compound 11b, N-(3-Chlorobenzoyl)-4,6-difluoro-1H-indole-2-carboxamide]
- H37Rv, MIC [2]: >96 µM
- IC50 [3]: > 10 µM

Compound: CC(NC(=O)c1cc2ccccc2[nH]1)C12CC3CC(CC(C3)C1)C2 (centres unmarked) [Compound 8a, N-(1-(Adamantan-1-yl)ethyl)-1H-indole-2-carboxamide]
- H37Rv, MIC [1]: > 15.5 µM
- MIC [2]: 6.2 µM (≈ 2 µg/mL)
- IC50 [3]: > 10 µM

Compound: COc1ccc2[nH]c(C(=O)NC(C)C34CC5CC(CC(C5)C3)C4)cc2c1 (centres unmarked) [Compound 8c, N-(1-(Adamantan-1-yl)ethyl)-5-methoxy-1H-indole-2-carboxamide]
- H37Rv, MIC [2]: 5.67 µM
- MIC [2]: < 6 µM
- IC50 [3]: > 10 µM

Compound: CC(NC(=O)c1cc2c(Cl)cc(Cl)cc2[nH]1)C12CC3CC(CC(C3)C1)C2 (centres unmarked) [Compound 8g, N-(1-(Adamantan-1-yl)ethyl)-4,6-dichloro-1H-indole-2-carboxamide]
- SI (selectivity index) [16]: 128
- MIC [2]: 0.32 µM (≈ 0.125 µg/mL)
- IC50 [3]: > 10 µM

Compound: COc1cccc2[nH]c(C(=O)NC(C)C34CC5CC(CC(C5)C3)C4)cc12 (centres unmarked) [Compound 8b, N-(1-(Adamantan-1-yl)ethyl)-4-methoxy-1H-indole-2-carboxamide]
- IC50 [3]: > 10 µM

Compound: O=C(c1cc2c(F)cc(F)cc2[nH]1)N1CCNCC1 [Compound 14, (4,6-Difluoro-1H-indol-2-yl)(piperazin-1-yl)methanone]
- H37Rv, MIC [2]: >121 µM
- MIC [2]: > 121 µM
- IC50 [3]: > 10 µM

Compound: O=C(NC12CC3CC(CC(C3)C1)C2)c1cc2ccccc2[nH]1 [Compound 3, N-(1-adamantyl)-indole-2-carboxamide]
- Cytotoxicity against human THP-1 cells [17]: non-cytotoxic up to 50
- EC50 [18]: 0.98 µM
- IC50 [3]: > 10 µM

Compound: CC(NC(=O)c1cc2ccc(Br)cc2[nH]1)C12CC3CC(CC(C3)C1)C2 (centres unmarked) [Compound 8f, N-(1-(Adamantan-1-yl)ethyl)-6-bromo-1H-indole-2-carboxamide]
- SI (selectivity index) [16]: 64
- MIC [2]: 0.62 µM (≈ 0.249 µg/mL)
- IC50 [3]: > 10 µM

Compound: O=C(NCc1ccccc1)c1cc2c(F)cc(F)cc2[nH]1 [Compound 9a, N-Benzyl-4,6-difluoro-1H-indole-2-carboxamide]
- IC50 [4]: 0.89 µM
- IC50 [5]: 1.81 µM
- IC50 [6]: 6.06 µM
- IC50 [7]: > 10 µM
- IC50 [8]: 7.44 µM
- IC50 [9]: 65 µM
- H37Rv, MIC [2]: >112 µM
- MIC [2]: > 112 µM
- IC50 [3]: 9.85 µM
- IC50 [12]: 119 µM
- IC50 [14]: > 10 µM
